Converted amounts (≈) assume the structure as drawn.
Key:
Assay type in all cases: functional
[1] = system: Candida parapsilosis; assay: Antifungal activity against Candida parapsilosis ATCC 22019 after 48 hrs by M27-A3 CLSI method; settings: Lodderomyces parapsilosis, ATCC 22019, 48 h
In short: (§1)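 Broth microdilution in RPMI 1640, two-fold serial dilutions, final test range 0.125–64 µg mL-1 (fluconazole reference 0.0078–128 µg mL-1). Inoculum 1.0×10^3–1.5×10^3 cells mL-1 from yeasts grown 24 h at 35 °C on Sabouraud dextrose agar. Incubation 35 °C, read at 48 h. MIC = lowest concentration giving >50% turbidity decrease versus growth control. Run three times in triplicate. C. parapsilosis ATCC22019 served as QC.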

[2] = system: Candida albicans; assay: Antifungal activity against Candida albicans ATCC 24433 after 48 hrs by M27-A3 CLSI method; settings: Candida albicans, ATCC 24433, 48 h; read-out: MIC; in short: as §1
[3] = system: Candida tropicalis; assay: Antifungal activity against Candida tropicalis PMC 0910 after 48 hrs by M27-A3 CLSI method; settings: PMC 0910, 48 h; in short: as §1
[4] = system: Candida; assay: Antifungal activity against Candida sp. after 48 hrs by M27-A3 CLSI method; in short: as §1
[5] = system: Candida albicans; assay: Antifungal activity against Candida albicans ATCC 10231 after 48 hrs by M27-A3 CLSI method; settings: ATCC 10231, 48 h; in short: as §1
[6] = system: Nakaseomyces glabratus; assay: Antifungal activity against Candida glabrata PMC 0805 after 48 hrs by M27-A3 CLSI method; settings: PMC 0805, 48 h; in short: as §1
[7] = system: Candida albicans; assay: Antifungal activity against Candida albicans ATCC 76615 after 48 hrs by M27-A3 CLSI method; settings: ATCC 76615, 48 h; in short: as §1
[8] = system: Candida tropicalis; assay: Antifungal activity against Candida tropicalis DSM 11953 after 48 hrs by M27-A3 CLSI method; settings: DSM 11953, 48 h; in short: as §1
[9] = system: Candida albicans; assay: Antifungal activity against Candida albicans ATCC 3153 after 48 hrs by M27-A3 CLSI method; settings: ATCC 3153, 48 h; in short: as §1
[10] = system: Pichia kudriavzevii; assay: Antifungal activity against Candida krusei DSM 6128 after 48 hrs by M27-A3 CLSI method; settings: DSM 6128, 48 h; in short: as §1
[11] = system: Candida parapsilosis; assay: Antifungal activity against Candida parapsilosis DSM 11224 after 48 hrs by M27-A3 CLSI method; settings: Lodderomyces parapsilosis, DSM 11224, 48 h; read-out: MIC; in short: as §1
[12] = system: Pichia kudriavzevii; assay: Antifungal activity against Candida krusei PMC 0613 after 48 hrs by M27-A3 CLSI method; settings: Pichia kudriavzevii, PMC 0613, 48 h; read-out: MIC; in short: as §1
[13] = system: Candida albicans; assay: Antifungal activity against Candida albicans after 48 hrs by M27-A3 CLSI method; in short: as §1
[14] = system: Pichia kudriavzevii; assay: Antifungal activity against Candida krusei after 48 hrs by M27-A3 CLSI method; in short: as §1
[15] = system: Candida parapsilosis; assay: Antifungal activity against Candida parapsilosis after 48 hrs by M27-A3 CLSI method; settings: Lodderomyces parapsilosis; in short: as §1
[16] = system: Candida tropicalis; assay: Antifungal activity against Candida tropicalis after 48 hrs by M27-A3 CLSI method; in short: as §1
[17] = system: Nakaseomyces glabratus; assay: Antifungal activity against Candida glabrata after 48 hrs by M27-A3 CLSI method; in short: as §1

| SMILES | MIC [1] | MIC [2] | MIC [3] | MIC [4] | MIC50 [4] | MIC90 [4] | MIC [5] | MIC [6] | MIC [7] | MIC [8] | MIC [9] | MIC [10] | MIC [11] | MIC [12] | MIC [13] | MIC50 [13] | MIC90 [13] | further results |
| --- | --- | --- | --- | --- | --- | --- | --- | --- | --- | --- | --- | --- | --- | --- | --- | --- | --- | --- |
| O=C(OC(Cn1ccnc1)c1ccccc1)c1cccc(C(F)(F)F)c1 (racemic) | 64 mg/L (≈ 178 µM) | ≥ 64 mg/L | 32 mg/L (≈ 88.8 µM) | 85 mg/L (≈ 236 µM) | 64 mg/L (≈ 178 µM) | 128 mg/L (≈ 355 µM) | 32 mg/L (≈ 88.8 µM) | > 64 mg/L | ≥ 64 mg/L | > 64 mg/L | ≥ 64 mg/L | > 64 mg/L | 8 mg/L (≈ 22.2 µM) | 64 mg/L (≈ 178 µM) | 91.4 mg/L (≈ 254 µM) | 64 mg/L (≈ 178 µM) | 128 mg/L (≈ 355 µM) | – |
| OC(Cn1cncn1)(Cn1cncn1)c1ccc(F)cc1F [FLUCONAZOLE] | 2 mg/L (≈ 6.53 µM) | 1 mg/L (≈ 3.27 µM) | 2.5 mg/L (≈ 8.16 µM) | 7.9 mg/L (≈ 25.8 µM) | 2 mg/L (≈ 6.53 µM) | 16 mg/L (≈ 52.2 µM) | 2 mg/L (≈ 6.53 µM) | 0.5 mg/L (≈ 1.63 µM) | 0.25 mg/L (≈ 0.816 µM) | 1 mg/L (≈ 3.27 µM) | 16 mg/L (≈ 52.2 µM) | 16 mg/L (≈ 52.2 µM) | 1 mg/L (≈ 3.27 µM) | 12 mg/L (≈ 39.2 µM) | 4.9 mg/L (≈ 16 µM) | 1 mg/L (≈ 3.27 µM) | 16 mg/L (≈ 52.2 µM) | MIC [14]: 26 mg/L (≈ 84.9 µM); MIC [15]: 1.6 mg/L (≈ 5.22 µM); MIC [16]: 3.25 mg/L (≈ 10.6 µM); MIC [17]: 0.87 mg/L (≈ 2.84 µM) |
| O=C(OC(Cn1ccnc1)c1ccc(F)cc1)c1cccc(C(F)(F)F)c1 (racemic; 3b) | > 8 mg/L | 16 mg/L (≈ 42.3 µM) | > 64 mg/L | 52.9 mg/L (≈ 140 µM) | 8 mg/L (≈ 21.1 µM) | 128 mg/L (≈ 338 µM) | 8 mg/L (≈ 21.1 µM) | > 64 mg/L | > 64 mg/L | 4 mg/L (≈ 10.6 µM) | 2 mg/L (≈ 5.29 µM) | > 64 mg/L | 4 mg/L (≈ 10.6 µM) | 8 mg/L (≈ 21.1 µM) | 27.7 mg/L (≈ 73.2 µM) | 8 mg/L (≈ 21.1 µM) | 16 mg/L (≈ 42.3 µM) | – |
| O=C(Nc1cc(Cl)nc(Cl)c1)OC(Cn1ccnc1)c1ccc(Cl)cc1 (racemic) | > 64 mg/L | > 64 mg/L | > 64 mg/L | 121 mg/L (≈ 294 µM) | 128 mg/L (≈ 311 µM) | 128 mg/L (≈ 311 µM) | > 64 mg/L | > 64 mg/L | > 64 mg/L | > 64 mg/L | > 64 mg/L | > 64 mg/L | > 64 mg/L | > 64 mg/L | 119 mg/L (≈ 289 µM) | 128 mg/L (≈ 311 µM) | 128 mg/L (≈ 311 µM) | – |
| CC(C)c1ccc(NC(=O)OC(Cn2ccnc2)c2ccccc2)cc1 (racemic) | 64 mg/L (≈ 183 µM) | 32 mg/L (≈ 91.6 µM) | 64 mg/L (≈ 183 µM) | 107 mg/L (≈ 305 µM) | 128 mg/L (≈ 366 µM) | 128 mg/L (≈ 366 µM) | 64 mg/L (≈ 183 µM) | > 64 mg/L | ≥ 64 mg/L | > 64 mg/L | ≥ 64 mg/L | > 64 mg/L | > 64 mg/L | 64 mg/L (≈ 183 µM) | 77.7 mg/L (≈ 222 µM) | 64 mg/L (≈ 183 µM) | 128 mg/L (≈ 366 µM) | – |
| O=C(OC(Cn1ccnc1)c1ccc(C(F)(F)F)cc1)c1cccc(C(F)(F)F)c1 (racemic) | 64 mg/L (≈ 149 µM) | ≥ 64 mg/L | 32 mg/L (≈ 74.7 µM) | 100 mg/L (≈ 233 µM) | 128 mg/L (≈ 299 µM) | 128 mg/L (≈ 299 µM) | 64 mg/L (≈ 149 µM) | > 64 mg/L | ≥ 64 mg/L | > 64 mg/L | ≥ 64 mg/L | > 64 mg/L | > 64 mg/L | 64 mg/L (≈ 149 µM) | 91.4 mg/L (≈ 213 µM) | 64 mg/L (≈ 149 µM) | 128 mg/L (≈ 299 µM) | – |
| CC(C)c1ccc(NC(=O)OC(Cn2ccnc2)c2ccc(F)cc2)cc1 (racemic) | > 64 mg/L | 1 mg/L (≈ 2.72 µM) | 4 mg/L (≈ 10.9 µM) | 68.4 mg/L (≈ 186 µM) | 4 mg/L (≈ 10.9 µM) | 128 mg/L (≈ 348 µM) | 2 mg/L (≈ 5.44 µM) | > 64 mg/L | ≥ 64 mg/L | > 64 mg/L | 16 mg/L (≈ 43.5 µM) | 16 mg/L (≈ 43.5 µM) | 16 mg/L (≈ 43.5 µM) | 64 mg/L (≈ 174 µM) | 39.6 mg/L (≈ 108 µM) | 16 mg/L (≈ 43.5 µM) | 64 mg/L (≈ 174 µM) | – |
| OC(Cn1ccnc1)c1ccccc1 (racemic) | ≥ 64 mg/L | 64 mg/L (≈ 340 µM) | > 64 mg/L | 98.5 mg/L (≈ 523 µM) | 64 mg/L (≈ 340 µM) | 128 mg/L (≈ 680 µM) | > 64 mg/L | > 64 mg/L | > 64 mg/L | 64 mg/L (≈ 340 µM) | ≥ 64 mg/L | > 64 mg/L | ≥ 64 mg/L | > 64 mg/L | 107 mg/L (≈ 567 µM) | 128 mg/L (≈ 680 µM) | 128 mg/L (≈ 680 µM) | – |
| O=C(COc1ccccc1)OC(Cn1ccnc1)c1ccc(F)cc1 (racemic) | > 64 mg/L | 16 mg/L (≈ 47 µM) | 1 mg/L (≈ 2.94 µM) | 61.1 mg/L (≈ 180 µM) | 4 mg/L (≈ 11.8 µM) | 128 mg/L (≈ 376 µM) | 8 mg/L (≈ 23.5 µM) | 16 mg/L (≈ 47 µM) | > 64 mg/L | > 64 mg/L | ≥ 64 mg/L | > 64 mg/L | 4 mg/L (≈ 11.8 µM) | 16 mg/L (≈ 47 µM) | 76.6 mg/L (≈ 225 µM) | 64 mg/L (≈ 188 µM) | 128 mg/L (≈ 376 µM) | – |
